The target in assay [1] is Tyrosine-protein phosphatase non-receptor type 11, SHP-2 (Homo sapiens) (UniProt Q06124). Nature of the assay: Inhibitory activity against phosphatase (SHP-2) at a concentration of 100 uM.
Assay [2] deals with Receptor-type tyrosine-protein phosphatase F (Homo sapiens) (UniProt P10586). Nature of the assay: Inhibitory activity against phosphatase (LAR) at a concentration of 100 uM. The procedure, abridged: (§1)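 Purified recombinant human enzyme constructs; PTP1B is a C-terminally truncated soluble form, tested alongside LAR and SHP-2. Activity is read as the initial rate of p-nitrophenyl phosphate (pNPP) hydrolysis and reported as percent inhibition. PTP1B is tested at 100, 10 and 1 µM, or 10 and 1 µM in the salicylate series; LAR and SHP-2 at 100 µM.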
Sequence of Receptor-type tyrosine-protein phosphatase F (Homo sapiens) (P10586 whole entry, the tested form may be a part): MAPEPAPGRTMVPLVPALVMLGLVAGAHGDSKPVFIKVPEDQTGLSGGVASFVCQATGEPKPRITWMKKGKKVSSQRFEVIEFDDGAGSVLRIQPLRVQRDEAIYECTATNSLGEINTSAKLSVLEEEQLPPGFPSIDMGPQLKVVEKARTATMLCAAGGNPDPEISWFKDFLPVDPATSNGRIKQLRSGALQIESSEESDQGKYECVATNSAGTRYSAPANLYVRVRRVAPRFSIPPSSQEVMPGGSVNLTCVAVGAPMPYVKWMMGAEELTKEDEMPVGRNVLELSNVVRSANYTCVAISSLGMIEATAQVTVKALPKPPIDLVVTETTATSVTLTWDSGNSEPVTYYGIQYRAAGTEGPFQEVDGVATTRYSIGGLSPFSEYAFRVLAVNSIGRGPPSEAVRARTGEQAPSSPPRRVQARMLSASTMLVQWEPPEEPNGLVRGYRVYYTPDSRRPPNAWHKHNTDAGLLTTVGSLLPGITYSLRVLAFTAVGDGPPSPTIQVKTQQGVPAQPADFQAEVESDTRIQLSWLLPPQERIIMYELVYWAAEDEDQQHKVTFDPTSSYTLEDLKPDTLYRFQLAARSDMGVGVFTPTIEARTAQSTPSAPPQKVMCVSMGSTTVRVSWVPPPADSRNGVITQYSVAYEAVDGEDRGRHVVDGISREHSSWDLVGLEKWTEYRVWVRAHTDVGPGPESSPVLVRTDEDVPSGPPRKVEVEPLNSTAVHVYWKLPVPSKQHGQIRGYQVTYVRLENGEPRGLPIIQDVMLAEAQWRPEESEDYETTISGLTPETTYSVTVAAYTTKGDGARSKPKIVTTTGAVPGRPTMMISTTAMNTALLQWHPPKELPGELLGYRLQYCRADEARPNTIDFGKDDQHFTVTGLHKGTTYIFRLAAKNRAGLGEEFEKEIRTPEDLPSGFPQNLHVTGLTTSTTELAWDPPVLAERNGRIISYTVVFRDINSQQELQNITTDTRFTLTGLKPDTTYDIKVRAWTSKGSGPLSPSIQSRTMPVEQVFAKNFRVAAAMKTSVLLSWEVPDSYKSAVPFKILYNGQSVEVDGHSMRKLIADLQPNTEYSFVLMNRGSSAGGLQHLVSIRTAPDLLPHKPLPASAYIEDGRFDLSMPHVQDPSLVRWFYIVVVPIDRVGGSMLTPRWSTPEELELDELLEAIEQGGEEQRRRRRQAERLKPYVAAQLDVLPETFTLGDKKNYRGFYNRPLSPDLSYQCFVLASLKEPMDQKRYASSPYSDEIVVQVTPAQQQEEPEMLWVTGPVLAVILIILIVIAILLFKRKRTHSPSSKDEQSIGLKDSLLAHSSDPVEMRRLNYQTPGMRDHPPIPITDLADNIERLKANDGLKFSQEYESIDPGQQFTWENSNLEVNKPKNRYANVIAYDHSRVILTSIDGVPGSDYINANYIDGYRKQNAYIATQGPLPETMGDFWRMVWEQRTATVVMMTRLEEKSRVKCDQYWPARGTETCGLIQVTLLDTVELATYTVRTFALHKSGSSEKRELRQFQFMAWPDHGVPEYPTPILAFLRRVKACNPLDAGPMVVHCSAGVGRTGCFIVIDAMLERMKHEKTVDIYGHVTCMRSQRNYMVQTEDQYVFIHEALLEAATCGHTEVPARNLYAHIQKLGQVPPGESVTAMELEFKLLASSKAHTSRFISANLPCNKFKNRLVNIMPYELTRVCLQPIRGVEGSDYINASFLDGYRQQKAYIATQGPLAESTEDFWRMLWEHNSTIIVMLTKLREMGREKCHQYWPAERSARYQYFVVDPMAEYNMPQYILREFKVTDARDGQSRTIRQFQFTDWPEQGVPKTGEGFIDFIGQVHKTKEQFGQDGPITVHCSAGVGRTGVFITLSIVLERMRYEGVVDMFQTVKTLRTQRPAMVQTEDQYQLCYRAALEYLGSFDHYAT

The target in assay [3] is T1, Tyrosine-protein phosphatase non-receptor type 1 (Homo sapiens) (UniProt P18031).
T1 sequence (whole entry): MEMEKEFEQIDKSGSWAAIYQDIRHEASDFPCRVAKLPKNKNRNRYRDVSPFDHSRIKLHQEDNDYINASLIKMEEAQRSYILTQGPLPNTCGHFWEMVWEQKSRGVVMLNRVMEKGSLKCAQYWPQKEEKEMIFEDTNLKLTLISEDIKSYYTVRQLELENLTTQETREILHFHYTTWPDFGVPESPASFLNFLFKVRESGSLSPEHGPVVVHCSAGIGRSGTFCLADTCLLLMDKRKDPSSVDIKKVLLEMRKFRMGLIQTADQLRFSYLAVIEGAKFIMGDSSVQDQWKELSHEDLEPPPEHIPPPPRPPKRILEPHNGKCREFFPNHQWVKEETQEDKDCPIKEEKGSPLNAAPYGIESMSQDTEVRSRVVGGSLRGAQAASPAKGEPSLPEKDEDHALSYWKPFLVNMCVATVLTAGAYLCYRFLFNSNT
Nature of the assay: Inhibitory activity against human protein tyrosine phosphatase 1B (PTP1B) at a concentration of 10 uM. The procedure, abridged: as §1

Assay [4] concerns the target T1, Tyrosine-protein phosphatase non-receptor type 1 (Homo sapiens). Nature of the assay: Inhibitory activity against human protein tyrosine phosphatase 1B (PTP1B) at a concentration of 1 uM. The procedure, abridged: as §1
For assay [5], the target named is T2, Tyrosine-protein phosphatase non-receptor type 11 (Homo sapiens) (UniProt Q06124).
T2 sequence (whole entry): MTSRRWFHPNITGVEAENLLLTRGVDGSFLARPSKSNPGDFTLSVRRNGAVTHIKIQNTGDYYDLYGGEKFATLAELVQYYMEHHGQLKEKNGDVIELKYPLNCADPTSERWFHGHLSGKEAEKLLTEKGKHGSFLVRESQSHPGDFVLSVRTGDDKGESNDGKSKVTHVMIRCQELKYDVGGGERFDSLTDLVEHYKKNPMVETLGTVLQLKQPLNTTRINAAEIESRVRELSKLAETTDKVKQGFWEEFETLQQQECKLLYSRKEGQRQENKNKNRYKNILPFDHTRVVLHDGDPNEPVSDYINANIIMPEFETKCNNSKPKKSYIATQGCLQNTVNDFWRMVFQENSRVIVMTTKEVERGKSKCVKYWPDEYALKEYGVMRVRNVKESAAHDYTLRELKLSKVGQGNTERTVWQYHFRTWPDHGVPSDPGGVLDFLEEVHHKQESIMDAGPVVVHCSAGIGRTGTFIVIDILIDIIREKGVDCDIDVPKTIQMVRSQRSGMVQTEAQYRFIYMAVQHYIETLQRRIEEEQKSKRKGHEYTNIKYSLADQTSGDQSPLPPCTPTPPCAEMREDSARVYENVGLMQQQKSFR
Kind of assay: Inhibition of recombinant human phosphatase (SHP-2) at a concentration of 100 uM. The gist of the method: as §1

Assay [6] addresses T3, Tyrosine-protein phosphatase non-receptor type 1 (Homo sapiens, UniProt P18031).
T3 sequence (P18031 whole entry): T1 sequence (whole entry)
Nature of the assay: Inhibitory activity against human protein tyrosine phosphatase 1B (PTP1B). The gist of the method:
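Ki against a C-terminally truncated, soluble recombinant human PTP1B. Initial rates of pNPP hydrolysis are measured, and the Ki is computed by the Cornish-Bowden direct linear method.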

Assay [7] is described as follows: Uptake of 2-DOG (2-deoxyglucose) into L6 myocytes in the presence of half-maximal concentration of insulin at 100 uM. The format is functional, Rattus norvegicus. The procedure, abridged:
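L6 myotubes are exposed to compound at 100 µM with 10 nM insulin, a dose eliciting about 50% of maximal uptake. The initial rate of 2-[3H]deoxyglucose uptake is measured, with L-[14C]glucose marking extracellular space, and normalized to recovered lysate protein. Net insulin-dependent transport with inhibitor is expressed as a percent of that without inhibitor.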

Assay [8] deals with T2, Tyrosine-protein phosphatase non-receptor type 11 (Homo sapiens). Nature of the assay: Inhibitory activity against phosphatase ([…]) at a concentration of 100 uM. The gist of the method:
as §1

Assay [9] deals with T1, Tyrosine-protein phosphatase non-receptor type 1 (Homo sapiens). Nature of the assay: Inhibitory activity against human protein tyrosine phosphatase 1B (PTP1B) at a concentration of 100 uM. The procedure, abridged: as §1

As a reminder, the inhibition is the relative decrease from the control value, in per cent. As a reminder, the Ki is a measure of affinity in units of concentration, obtained from inhibition or displacement.

SMILES strings stand for the structures.

For the compound `CCCCCCCCCCCCCCCCCC(=O)N[C@@H](Cc1ccccc1)C(=O)N[C@@H](Cc1ccc(OCC(=O)O)c(C(=O)O)c1)C(=O)NCCCCC`, the inhibition was 54% in [1], 0% in [2], 3% in assay [3] and 1% in assay [4].
Take `CCCCCNC(=O)[C@H](Cc1ccc(OCC(=O)O)c(C(=O)O)c1)NC(=O)[C@H](Cc1ccccc1)NC(=O)CCc1ccccc1`: the inhibition in assay [5] is 12%; in assay [2], 0%; in assay [3], 74%; in [4], 22%. Also, in assay [6], affinity was put at a Ki of 1400 nM. Besides, the “Control Uptake” value in assay [7] is on record as 136%.
Take `CCCCCNC(=O)[C@H](Cc1ccc(OC(C(=O)O)C(=O)O)cc1)NC(=O)[C@H](Cc1ccccc1)NC(=O)OC(C)(C)C`: the inhibition in assay [8] is 10%; in assay [2], 27%; in [3], 48%; in assay [9], 91%; in assay [4], 7%. The compound also came in with a Ki in [6] of 9000 nM. In addition, the “Control Uptake” value in assay [7] was found to be 88%.
Take `CCCCCNC(=O)[C@H](Cc1ccc(OC(C(=O)O)C(=O)O)cc1)NC(=O)[C@H](C)NC(=O)OC(C)(C)C`: the inhibition was 3% in assay [5]; 0% in assay [2]; 36% in assay [3]; 83% in assay [9]; 7% in [4]. The inhibition constant (Ki) in assay [6] came to 14000 nM. Also, the “Control Uptake” value in assay [7] was found to be 88%.
In the case of `CCCCCNC(=O)[C@H](Cc1ccc(OC(C(=O)O)C(=O)O)cc1)NC(=O)[C@@H](NC(=O)OC(C)(C)C)C(C)C`, the inhibition turned out to be 0% in [1]; 0% in assay [2]; 18% in [3]; 72% in assay [9]; 3% in [4].
For the compound `CCCCCNC(=O)[C@H](Cc1ccc(OCC(=O)O)c(C(=O)O)c1)NC(=O)[C@H](Cc1ccccc1)NC(=O)Cn1nnnc1S`, the inhibition in assay [5] came to 10%; in [2], 0%; in [3], 91%; in assay [4], 57%. The affinity in assay [6] corresponds to a Ki of 700 nM. In addition, the “Control Uptake” value in assay [7] is on record as 89%.
Turning to `CCCCCNC(=O)[C@H](Cc1ccc(OCC(=O)O)c(C(=O)O)c1)NC(=O)[C@H](Cc1ccccc1)NC(=O)Cc1ccc(OC)cc1`, the inhibition in assay [5] stood at 25%; in [2], 5%; in [3], 87%; in [4], 46%. In [6], this compound gave a Ki of 670 nM. Further, the “Control Uptake” value in [7] is recorded as 141%.

(Values after ChEMBL document CHEMBL1136635, “Modification of the N-terminus of peptidomimetic protein tyrosine phosphatase 1B (PTP1B) inhibitors: identification of analogues with cellular activity” (Bioorg Med Chem Lett, 2003).)
